In data set [1] the test system is HepG2. As to the kind of experiment: Cytotoxicity against human HepG2 cells after 48 hrs by sulforhodamine B assay. It counts as functional, cell-based. The settings on record: HepG2, 48 h. The gist of the method:
(§1)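 Cells seeded at 5000/well, incubated overnight at 37 °C, then exposed 48 h to 0.1 µM-100 µM compound from DMSO stock (final DMSO ≤0.25%); 0.25% DMSO vehicle and 10 μM doxorubicin controls. Fixed, stained with sulforhodamine B, absorbance normalized to untreated cells; 4-parameter logistic fit gives IC50, mean ± SD of two independent assays.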

The nature of data set [2]: Cytotoxicity against […] cells after 48 hrs by sulforhodamine B assay. It counts as functional, cell-based. The settings on record: Hepa1-6, 48 h. The gist of the method: as §1
(The SRB assay estimates cell density from bound dye.)

A further data set has as its system Caco-2. As to the kind of experiment: Cytotoxicity against human Caco2 cells after 48 hrs by sulforhodamine B assay. It counts as functional, cell-based. The settings on record: Caco-2, 48 h. The gist of the method: as §1
Another data set relates to HT-29. Nature of the data set: Cytotoxicity against human HT-29 cells after 48 hrs by sulforhodamine B assay. It counts as functional, cell-based. The settings on record: HT-29, 48 h. The gist of the method: as §1
For the next data set, the system named is HeLa. Nature of the data set: Cytotoxicity against human HeLa cells after 48 hrs by sulforhodamine B assay. The data set is classed as functional, cell-based. An outline of the steps:
as §1

Another data set relates to NIH3T3. As to the kind of experiment: Cytotoxicity against […] cells after 48 hrs by sulforhodamine B assay. It counts as functional, cell-based. The settings on record: Mus musculus, NIH3T3, 48 h. An outline of the steps:
as §1

Data set [3] relates to Hepa1-6. As to the kind of experiment: Cytotoxicity against […] cells at 2.5 to 5 uM after 48 hrs by MTS assay. It counts as functional, cell-based. The gist of the method:
(§2)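 Fresh CD-1 mouse hepatocytes (Williams' E medium) or Hepa1-6 (DMEM, 10% FBS), plated, incubated overnight at 37 °C; media refreshed, then 0.5, 2.5, 5 and 10 μM compound for 48 h. MTS reagent added for 4 h at 37 °C, 5% CO2; A490 normalized to untreated cells. Two independent experiments in duplicate, mean ± SD.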
For orientation: Formazan colour is commonly taken as a measure of viable cells.

The next data set concerns Hepatocyte. Nature of the data set: Cytotoxicity against CD1 mouse hepatocytes at 10 uM after 48 hrs by MTS assay. It counts as cell-based. An outline of the steps: as §2
In data set [4] the test system is HepG2. Nature of the data set: Cytotoxicity against human HepG2 cells at 2 times IC50 after 24 hrs by sulforhodamine B assay. The data set is classed as functional. An outline of the steps: (§3)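 HepG2 seeded at 5000 cells/well and treated at twice each compound's calculated IC50 for 24, 48 or 72 h. Cells fixed and viability read by SRB absorbance, normalized to untreated. Three independent experiments run in duplicate; mean ± SD.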

In data set [5] the test system is HepG2. Nature of the data set: Cytotoxicity against human HepG2 cells at 2 times IC50 after 48 hrs by sulforhodamine B assay. It counts as functional. An outline of the steps: as §3
The test system of data set [6] is HepG2. Nature of the data set: Cytotoxicity against human HepG2 cells at 2 times IC50 after 72 hrs by sulforhodamine B assay. It counts as functional. An outline of the steps: as §3
Data set [7] relates to HepG2. Nature of the data set: Inhibition of anchorage-independent growth of human HepG2 cells at 25 uM after 7 days by soft agar colony formation assay. It counts as functional. The settings on record: HepG2, 168 h, read-out: GI. The gist of the method: (§4)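 HepG2 at 5000 cells/well in top soft agar, exposed to compound for 7 days with compound and fresh medium replaced once on day 4. Agar solubilized on day 7 and cells quantified by fluorescence (485–520 nm filters). Duplicate wells per dose, SD shown.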

For data set [8], the system named is HepG2. Nature of the data set: Inhibition of anchorage-independent growth of human HepG2 cells at 12.5 uM after 7 days by soft agar colony formation assay. It counts as functional. The settings on record: HepG2, 168 h, read-out: GI. An outline of the steps:
as §4

For data set [9], the system named is HepG2. As to the kind of experiment: Induction of apoptosis in human HepG2 cells assessed as increase in caspase3/7 activity. The data set is classed as functional, cell-based.
Data set [10] relates to HepG2. As to the kind of experiment: Induction of apoptosis in human HepG2 cells assessed as increase in DNA fragmentation by TUNEL assay. The data set is classed as functional, cell-based.
Data set [11] is described as follows: Cytotoxicity against mouse Hepa1-6 cells after 48 hrs by sulforhodamine B assay. The settings on record: Hepa1-6, 48 h.
The nature of data set [12]: Cytotoxicity against mouse Hepa1-6 cells at 50 uM after 48 hrs by sulforhodamine B assay.
In data set [13] the test system is Hepa1-6. Nature of the data set: Cytotoxicity against mouse Hepa1-6 cells at 2.5 to 5 uM after 48 hrs by MTS assay.

Activity calls are given as the source filed them. No cut-off for these calls is given here.

One may read the IC50 as the concentration that inhibits the measured activity by half. Higher therefore signals weaker potency in that assay.

Take `c1ccc2c(c1)ccc1cc(-n3cccc3)ccc12`: the IC50 in the data set on HepG2 [1] was 13.4 µM; in data set [2], 3.9 µM; with Caco-2, more than 50 µM; with HT-29 it was more than 50 µM; in the data set on HeLa, more than 50 µM; in the data set on NIH3T3, 2.1 µM. The outcome with Hepa1-6 [3] was Active. For the same compound, the Activity result in the data set with Hepatocyte was “Non-toxic”; with HepG2 [4] it was 20%; with HepG2 [5], more than 50%; in the data set with HepG2 [6] it was more than 50%. For the same compound, the inhibition of growth at 25 µM with HepG2 [7] is more than 60%. Also, the inhibition of growth at 12.5 µM with HepG2 [8] was more than 80%. The result in the data set on HepG2 [9] and with HepG2 [10] was inactive.
`c1ccc2c(c1)ccc1c3ccccc3c(-n3cccc3)cc21`: the IC50 was more than 50 µM in the data set on HepG2 [1]; more than 50 µM with Caco-2; more than 50 µM with HT-29; more than 50 µM with HeLa; more than 50 µM with NIH3T3; 0.7 µM in [11]. In [12], this compound gave an Activity of 50%.
`c1ccn(C23CC4CC(CC(C4)C2)C3)c1`: the IC50 with HepG2 [1] is 38.6 µM; in the data set with Caco-2, more than 50 µM; in the data set with HT-29, 11.9 µM; with HeLa, 12.9 µM; with NIH3T3, 24 µM; in data set [11], 19.9 µM.
As for `c1cc2ccc3ccc(-n4cccc4)c4ccc(c1)c2c34`, the concentration for half-maximal inhibition (IC50) in the data set with HepG2 [1] is more than 50 µM; in the data set on Caco-2 it was more than 50 µM; in the data set on HT-29 it was 24.3 µM; in the data set on HeLa, 17.7 µM.
With `c1cnc2c(c1)cc(-n1cccc1)c1cccnc12`, the IC50 with HepG2 [1] is 3 µM; in the data set on HT-29 it was 4.2 µM; with HeLa, 27.9 µM; in the data set with NIH3T3, 1.9 µM; in data set [11], 3.4 µM. In addition, the Activity result in the data set with Hepatocyte is reported as “Non-toxic”; in the data set on HepG2 [4] it was 20%; in the data set with HepG2 [5], more than 50%; with HepG2 [6], more than 50%. In the data set on HepG2 [7], the inhibition of growth at 25 µM is more than 60%. Further, the inhibition of growth at 12.5 µM in the data set on HepG2 [8] is more than 80%. Further, the result in the data set with HepG2 [9] and with HepG2 [10] was inactive. In addition, the result in the data set on Hepa1-6 [13] was Active.

Values taken from ChEMBL document CHEMBL1949626, “Ultrasound-assisted bismuth nitrate-induced green synthesis of novel pyrrole derivatives and their biological evaluation as anticancer agents” (Eur J Med Chem, 2012).
